Measurements reported in PMC11890989 (Zoological Research, 2025).
Entries after “also recorded” stand apart in the source; their conditions may differ.

What was measured:
AjTRHR [1] = assay: cAMP content; type: cell-based, Apostichopus japonicus; conditions: 10^−9–10^−5 mol/L, 30 min; HEK293T, AjTRHR-pcDNA3.1(+); Figure 4C (AjTRH7), Figure 6A (AjTRH1)
In short: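 HEK293T cells transfected with AjTRHR-pcDNA3.1(+) or empty pcDNA3.1(+) were exposed to gradient-diluted peptide (10^−9–10^−5 mol/L) for 30 min. Cells were then washed twice in PBS and lysed, and intracellular cAMP was quantified with a commercial cAMP assay kit.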

AjTRHR [2] = assay: SRE-Luc reporter assay; type: cell-based, Apostichopus japonicus; conditions: 10^-9-10^-5 mol/L; HEK293T expressing AjTRHR; Supplementary Figure S6
AjTRHR [3] = assay: Ligand binding assays / receptor activation summary; type: cell-based, Apostichopus japonicus; conditions: for agonism at AjTRHR: bioinformatics and ligand-binding assays, cAMP/PKA-ERK/MAPK cascade and possibly Ca^2+-dependent pathway
Apostichopus japonicus [4] = assay: In vivo feed intake rate; conditions: AjTRH1/AjTRH7 injection, A. japonicus
In short: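 Sub-adult sea cucumbers (~30 g) were held in UV-sterilised filtered seawater at 18–20°C, 32 ppt and 12:12 h light/dark. They were fed ad libitum each morning with commercial feed mixed 1:3 with sea mud. Six groups were set up, each in five tanks of six animals. Test peptide in sterile seawater (0.5 or 0.05 mg/mL) or seawater alone was injected at 0.1% (v/w) via the mouth into the coelom at noon every two days, for over 25 days. Uneaten food was collected daily, dried and weighed. FI was calculated per a prior method, and tank was a random factor in linear mixed models with Tukey tests.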

rats = conditions: obese rats, prolonged TRH administration; ref Al-Arabi & Andrews, 2006; cited from earlier work
[5] = test system: rodents, such as rats and squirrels; conditions: ref Al-Arabi & Andrews, 2006, Frare et al., 2021, Puga et al., 2016, Schuhler et al., 2007, Schwartz et al., 2013, Steward et al., 2003; cited from earlier work
AjTRHR [6] = assay: ERK1/2 phosphorylation; type: cell-based, Apostichopus japonicus; conditions: AjTRH7 10^−6 mol/L
In short: (§1)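 HEK293T cells (DMEM, 10% FBS, 37°C, 5% CO2) were transfected at ~70% confluence with AjTRHR-pcDNA3.1(+) or empty vector using Lipofectamine 2000. Receptor cells received 10^−6 mol/L peptide for 0, 5, 15, 30, 45 or 60 min at 37°C. Lysate protein was BCA-normalised, run on 10% SDS-PAGE, blotted to PVDF and probed for pERK1/2 (1:2 000) and total ERK1/2 (1:1 000). Bands were ECL-detected and densitometry expressed as pERK/tERK; six repetitions, mean+SEM.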

[7] = test system: HEK293T cells transfected with empty pcDNA 3.1(+) vector; assay: ERK1/2 phosphorylation, empty pcDNA 3.1; type: cell-based, human; conditions: AjTRH7 10^−5 mol/L, negative control, Figure 4E
In short: as §1

Apostichopus japonicus [8] = assay: In vivo weight gain rate; conditions: 0.05 mg/mL (LTG) vs 0.5 mg/mL (HTG) AjTRH7
In short: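 Sub-adult sea cucumbers (30±5.8 g) were kept in filtered UV-sterilised seawater (18–20°C, 32 ppt, 12:12 h light/dark), six per tank and five tanks per group (30 per group), fed ad libitum each morning (commercial feed:sea mud 1:3). Peptide in sterile seawater at 0.5 or 0.05 mg/mL, or seawater alone, was injected orally into the coelom at 0.1% (v/w) every two days at noon for over 25 days. Body weight was taken at start and end to derive WGR. Analysis used linear mixed models with tank as random factor and Tukey tests.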

AjCCKP1 [9] = assay: In vivo relative AjCCKP1 expression in circumoral nerve ring; design: species or system Apostichopus japonicus; conditions: AjTRH7 0.5 mg/mL (HTG) injection; F(2,10)=6.852, P<0.05; Figure 7A
AjCCKP1 [10] = assay: In vivo relative AjCCKP1 expression in intestine, RT-qPCR; design: species or system Apostichopus japonicus; conditions: AjTRH7 0.05 mg/mL (LTG) injection; F(2,10)=8.091, P<0.05; Figure 7B
AjTRHR [11] = assay: Intracellular Ca2+ mobilization; type: cell-based, Apostichopus japonicus; conditions: negative control, reverse sequence of AjTRH7; Supplementary Figure S3B
In short: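 HEK293T cells were grown in DMEM with 10% FBS at 37°C and 5% CO2. At ~70% confluence they were transfected by lipofection with receptor-pcDNA3.1(+). Cells were loaded with 3 μmol/L Fura-2/AM for 30 min, then stimulated with peptide. Test peptides spanned 10−9–10−5 mol/L, with reversed-sequence peptide or empty-vector cells as negative controls. Fluorescence was read on a plate reader. Experiments were repeated independently at least three times.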

Substance: pQYFA [AjTRH1]
- cAMP accumulation (AjTRHR [1]): cAMP accumulation
- Ca2+ mobilization (SRE-driven luciferase activity) (AjTRHR [2]): no Ca^2+ mobilization was observed; also recorded: does not induce significant Ca^2+ influx
- agonism at AjTRHR (AjTRHR [3]): activates AjTRHR by increasing cAMP levels
- binding to AjTRHR (AjTRHR [3]; inferred from receptor assays in HEK293T cells expressing AjTRHR): binds to AjTRHR
- food intake (summary) (Apostichopus japonicus [4]): inhibited food intake

Substance: thyrotropin-releasing hormone [TRH]
- body weight (rats): reduced body weight
- food intake (rats): suppress food intake
- resting metabolic rate (rats): elevate resting metabolic rates
- feeding motivation and feeding behavior [5]: suppress feeding motivation and inhibit feeding behavior

Substance: pQLPGSPWKFWE [AjTRH7]
- cAMP accumulation (AjTRHR [1]): cAMP accumulation
- p-ERK1/2 activity at 15 min (AjTRHR [6]; 15 min, 37°C, mean±SEM (n=6), F(5,10)=5.563, P<0.05, Figure 4E): markedly increased
- p-ERK1/2 activity at 30 min (AjTRHR [6]; 30 min, 37°C, mean±SEM (n=6), F(5,10)=5.563, P<0.05, Figure 4E): markedly increased
- p-ERK1/2 after the peak (AjTRHR [6]; after 15 min peak, up to 60 min): subsequently returning to baseline levels
- p-ERK1/2 response in empty vector cells [7]: no significant responses
- agonism at AjTRHR (AjTRHR [3]): acts as an agonist for AjTRHR
- food intake (summary) (Apostichopus japonicus [4]): inhibited food intake
- inhibitory effect, LTG compared with HTG (WGR context) (Apostichopus japonicus [8]): stronger inhibitory effect in the LTG group than in the HTG group
- AjCCKP1 expression in CNR (AjCCKP1 [9]): significantly up-regulated
- AjCCKP1 expression in intestine (AjCCKP1 [10]): significantly up-regulated

Substance: EWFKWPSGPLQ
- Ca2+ response to reverse peptide sequence (AjTRHR [11]): no observable responses
